Tested on: U2OS
Assay: Multiplex assay against U2OS
Assay type: toxicity, cell-based
Conditions: human
Procedure, shortened: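 At seeding, live cells were stained with Hoechst33342, BioTracker Green Microtubule Cytoskeleton Dye, MitoTracker Red and Annexin V Alexa Fluor 680. After compound addition they were imaged on a CQ1 microscope at 37°C and 5% CO2, and CellPathfinder machine-learning gating sorted them into Hoechst high-intensity objects or normal cells, with normal cells further split into healthy, pyknosed or fragmented nuclei and pyknosed cells into mitotic or apoptotic. Tubulin, mitochondrial-mass and membrane-permeability phenotypes are given as per cents of cells with healthy nuclei.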

[1] = 12 h, 1 µM, compound concentration 1 uM, replicate 1
[2] = 12 h, 1 µM, compound concentration 1 uM, replicate 2
[3] = 12 h, 10 µM, compound concentration 10 uM, replicate 1
[4] = 12 h, 10 µM, compound concentration 10 uM, replicate 2
[5] = 24 h, 1 µM, compound concentration 1 uM, replicate 1
[6] = 24 h, 1 µM, compound concentration 1 uM, replicate 2
[7] = 24 h, 10 µM, compound concentration 10 uM, replicate 1
[8] = 24 h, 10 µM, compound concentration 10 uM, replicate 2
[9] = 48 h, 1 µM, compound concentration 1 uM, replicate 1
[10] = 48 h, 1 µM, compound concentration 1 uM, replicate 2
[11] = 48 h, 10 µM, compound concentration 10 uM, replicate 1
[12] = 48 h, 10 µM, compound concentration 10 uM, replicate 2

## Cl.Oc1ccc2c3c1O[C@H]1c4[nH]c5c(c4C[C@@]4(O)[C@@H](C2)N(CC2CC2)CC[C@]314)C[C@@]1(O)[C@H]2Cc3ccc(O)c4c3[C@@]1(CCN2CC1CC1)[C@H]5O4
[1]
  Population Apoptotic (%): 38%
  Population Fragmented Nuclei (%): 9%
  Population Healthy Nuclei (%): 79%
  Population Hoechst High Intensity Objects (%): 6%
  Population Membrane Permeable-Phenotype (%): 9%
  Population Mitochondria Different-Phenotype (%): 15%
  Population Mitotic Cells (%): 61%
  Population Normal (%): 93%
  Population Tubulin-Different-Phenotype (%): 14%
  Total Cell Count: 105
[2]
  Population Apoptotic (%): 42%
  Population Fragmented Nuclei (%): 3%
  Population Healthy Nuclei (%): 86%
  Population Hoechst High Intensity Objects (%): 9%
  Population Membrane Permeable-Phenotype (%): 10%
  Population Mitochondria Different-Phenotype (%): 19%
  Population Mitotic Cells (%): 57%
  Population Normal (%): 90%
  Population Pyknosed Nuclei (%): 10%
  Population Tubulin-Different-Phenotype (%): 17%
  Total Cell Count: 97
[3]
  Population Apoptotic (%): 57%
  Population Fragmented Nuclei (%): 14%
  Population Healthy Nuclei (%): 73%
  Population Hoechst High Intensity Objects (%): 6%
  Population Membrane Permeable-Phenotype (%): 6%
  Population Mitochondria Different-Phenotype (%): 10%
  Population Mitotic Cells (%): 42%
  Population Normal (%): 93%
  Population Pyknosed Nuclei (%): 12%
  Population Tubulin-Different-Phenotype (%): 3%
  Total Cell Count: 183
[4]
  Population Apoptotic (%): 93%
  Population Fragmented Nuclei (%): 12%
  Population Healthy Nuclei (%): 48%
  Population Hoechst High Intensity Objects (%): 7%
  Population Membrane Permeable-Phenotype (%): 52%
  Population Mitochondria Different-Phenotype (%): 26%
  Population Mitotic Cells (%): 6%
  Population Normal (%): 92%
  Population Pyknosed Nuclei (%): 38%
  Population Tubulin-Different-Phenotype (%): 89%
  Total Cell Count: 73
[5]
  Population Apoptotic (%): 30%
  Population Fragmented Nuclei (%): 7%
  Population Healthy Nuclei (%): 80%
  Population Hoechst High Intensity Objects (%): 3%
  Population Membrane Permeable-Phenotype (%): 6%
  Population Mitochondria Different-Phenotype (%): 12%
  Population Mitotic Cells (%): 69%
  Population Normal (%): 96%
  Population Pyknosed Nuclei (%): 11%
  Population Tubulin-Different-Phenotype (%): 9%
  Total Cell Count: 113
[6]
  Population Apoptotic (%): 25%
  Population Fragmented Nuclei (%): 3%
  Population Healthy Nuclei (%): 91%
  Population Hoechst High Intensity Objects (%): 4%
  Population Membrane Permeable-Phenotype (%): 10%
  Population Mitochondria Different-Phenotype (%): 13%
  Population Mitotic Cells (%): 75%
  Population Normal (%): 95%
  Population Pyknosed Nuclei (%): 4%
  Population Tubulin-Different-Phenotype (%): 18%
  Total Cell Count: 94
[7]
  Population Apoptotic (%): 55%
  Population Fragmented Nuclei (%): 9%
  Population Healthy Nuclei (%): 80%
  Population Hoechst High Intensity Objects (%): 3%
  Population Membrane Permeable-Phenotype (%): 3%
  Population Mitochondria Different-Phenotype (%): 8%
  Population Mitotic Cells (%): 45%
  Population Normal (%): 96%
  Population Pyknosed Nuclei (%): 10%
  Population Tubulin-Different-Phenotype (%): 5%
  Total Cell Count: 231
[8]
  Population Apoptotic (%): 76%
  Population Fragmented Nuclei (%): 13%
  Population Healthy Nuclei (%): 58%
  Population Hoechst High Intensity Objects (%): 13%
  Population Membrane Permeable-Phenotype (%): 48%
  Population Mitochondria Different-Phenotype (%): 33%
  Population Mitotic Cells (%): 23%
  Population Normal (%): 86%
  Population Pyknosed Nuclei (%): 28%
  Population Tubulin-Different-Phenotype (%): 77%
  Total Cell Count: 91
[9]
  Population Apoptotic (%): 22%
  Population Fragmented Nuclei (%): 4%
  Population Hoechst High Intensity Objects (%): 3%
  Population Membrane Permeable-Phenotype (%): 2%
  Population Mitochondria Different-Phenotype (%): 11%
  Population Mitotic Cells (%): 77%
  Population Normal (%): 96%
  Population Pyknosed Nuclei (%): 8%
  Population Tubulin-Different-Phenotype (%): 11%
  Total Cell Count: 107
[10]
  Population Apoptotic (%): 14%
  Population Fragmented Nuclei (%): 6%
  Population Healthy Nuclei (%): 87%
  Population Hoechst High Intensity Objects (%): 4%
  Population Membrane Permeable-Phenotype (%): 9%
  Population Mitochondria Different-Phenotype (%): 16%
  Population Mitotic Cells (%): 85%
  Population Normal (%): 95%
  Population Pyknosed Nuclei (%): 5%
  Population Tubulin-Different-Phenotype (%): 14%
  Total Cell Count: 96
[11]
  Population Apoptotic (%): 47%
  Population Fragmented Nuclei (%): 4%
  Population Healthy Nuclei (%): 89%
  Population Hoechst High Intensity Objects (%): 3%
  Population Membrane Permeable-Phenotype (%): 1%
  Population Mitochondria Different-Phenotype (%): 9%
  Population Mitotic Cells (%): 52%
  Population Normal (%): 96%
  Population Pyknosed Nuclei (%): 6%
  Population Tubulin-Different-Phenotype (%): 4%
  Total Cell Count: 365
[12]
  Population Apoptotic (%): 60%
  Population Fragmented Nuclei (%): 11%
  Population Healthy Nuclei (%): 73%
  Population Hoechst High Intensity Objects (%): 8%
  Population Membrane Permeable-Phenotype (%): 30%
  Population Mitochondria Different-Phenotype (%): 34%
  Population Mitotic Cells (%): 40%
  Population Normal (%): 91%
  Population Pyknosed Nuclei (%): 15%
  Population Tubulin-Different-Phenotype (%): 84%
  Total Cell Count: 129

## Cc1ccc(C(=O)Nc2cccc(C(F)(F)F)c2)cc1Nc1nc(-c2cccnc2)nc2c1cnn2C
[1]
  Population Apoptotic (%): 41%
  Population Fragmented Nuclei (%): 18%
  Population Healthy Nuclei (%): 63%
  Population Hoechst High Intensity Objects (%): 10%
  Population Membrane Permeable-Phenotype (%): 8%
  Population Mitochondria Different-Phenotype (%): 12%
  Population Mitotic Cells (%): 58%
  Population Normal (%): 89%
  Population Pyknosed Nuclei (%): 18%
  Population Tubulin-Different-Phenotype (%): 13%
  Total Cell Count: 151
[2]
  Population Apoptotic (%): 50%
  Population Fragmented Nuclei (%): 14%
  Population Healthy Nuclei (%): 73%
  Population Hoechst High Intensity Objects (%): 3%
  Population Membrane Permeable-Phenotype (%): 6%
  Population Mitochondria Different-Phenotype (%): 25%
  Population Mitotic Cells (%): 50%
  Population Normal (%): 96%
  Population Pyknosed Nuclei (%): 12%
  Population Tubulin-Different-Phenotype (%): 14%
  Total Cell Count: 101
[3]
  Population Apoptotic (%): 69%
  Population Fragmented Nuclei (%): 13%
  Population Healthy Nuclei (%): 48%
  Population Hoechst High Intensity Objects (%): 6%
  Population Membrane Permeable-Phenotype (%): 53%
  Population Mitochondria Different-Phenotype (%): 87%
  Population Mitotic Cells (%): 30%
  Population Normal (%): 93%
  Population Pyknosed Nuclei (%): 38%
  Population Tubulin-Different-Phenotype (%): 98%
  Total Cell Count: 147
[4]
  Population Apoptotic (%): 61%
  Population Fragmented Nuclei (%): 18%
  Population Healthy Nuclei (%): 42%
  Population Hoechst High Intensity Objects (%): 8%
  Population Membrane Permeable-Phenotype (%): 78%
  Population Mitochondria Different-Phenotype (%): 92%
  Population Mitotic Cells (%): 38%
  Population Normal (%): 91%
  Population Pyknosed Nuclei (%): 39%
  Population Tubulin-Different-Phenotype (%): 100%
  Total Cell Count: 66
[5]
  Population Apoptotic (%): 42%
  Population Fragmented Nuclei (%): 10%
  Population Healthy Nuclei (%): 75%
  Population Hoechst High Intensity Objects (%): 9%
  Population Membrane Permeable-Phenotype (%): 2%
  Population Mitochondria Different-Phenotype (%): 14%
  Population Mitotic Cells (%): 57%
  Population Normal (%): 90%
  Population Pyknosed Nuclei (%): 13%
  Population Tubulin-Different-Phenotype (%): 8%
  Total Cell Count: 153
[6]
  Population Apoptotic (%): 27%
  Population Fragmented Nuclei (%): 12%
  Population Healthy Nuclei (%): 72%
  Population Hoechst High Intensity Objects (%): 3%
  Population Membrane Permeable-Phenotype (%): 7%
  Population Mitochondria Different-Phenotype (%): 29%
  Population Mitotic Cells (%): 72%
  Population Normal (%): 96%
  Population Pyknosed Nuclei (%): 14%
  Population Tubulin-Different-Phenotype (%): 16%
  Total Cell Count: 101
[7]
  Population Healthy Nuclei (%): 16%
  Population Hoechst High Intensity Objects (%): 4%
  Population Membrane Permeable-Phenotype (%): 80%
  Population Mitochondria Different-Phenotype (%): 100%
  Population Mitotic Cells (%): 10%
  Population Normal (%): 95%
  Population Pyknosed Nuclei (%): 57%
  Total Cell Count: 166
[8]
  Population Apoptotic (%): 90%
  Population Fragmented Nuclei (%): 26%
  Population Healthy Nuclei (%): 11%
  Population Hoechst High Intensity Objects (%): 20%
  Population Membrane Permeable-Phenotype (%): 100%
  Population Mitochondria Different-Phenotype (%): 75%
  Population Mitotic Cells (%): 9%
  Population Normal (%): 79%
  Population Pyknosed Nuclei (%): 61%
  Population Tubulin-Different-Phenotype (%): 100%
  Total Cell Count: 77
[9]
  Population Apoptotic (%): 58%
  Population Fragmented Nuclei (%): 11%
  Population Healthy Nuclei (%): 80%
  Population Hoechst High Intensity Objects (%): 4%
  Population Membrane Permeable-Phenotype (%): 6%
  Population Mitochondria Different-Phenotype (%): 22%
  Population Mitotic Cells (%): 41%
  Population Normal (%): 95%
  Population Pyknosed Nuclei (%): 8%
  Population Tubulin-Different-Phenotype (%): 10%
  Total Cell Count: 140
[10]
  Population Apoptotic (%): 70%
  Population Fragmented Nuclei (%): 7%
  Population Healthy Nuclei (%): 78%
  Population Hoechst High Intensity Objects (%): 10%
  Population Membrane Permeable-Phenotype (%): 11%
  Population Mitochondria Different-Phenotype (%): 29%
  Population Mitotic Cells (%): 30%
  Population Normal (%): 89%
  Population Pyknosed Nuclei (%): 14%
  Population Tubulin-Different-Phenotype (%): 22%
  Total Cell Count: 93
[11]
  Population Apoptotic (%): 96%
  Population Fragmented Nuclei (%): 35%
  Population Healthy Nuclei (%): 10%
  Population Hoechst High Intensity Objects (%): 10%
  Population Membrane Permeable-Phenotype (%): 100%
  Population Mitochondria Different-Phenotype (%): 100%
  Population Mitotic Cells (%): 3%
  Population Normal (%): 90%
  Population Pyknosed Nuclei (%): 54%
  Population Tubulin-Different-Phenotype (%): 100%
  Total Cell Count: 219
[12]
  Population Apoptotic (%): 100%
  Population Fragmented Nuclei (%): 25%
  Population Healthy Nuclei (%): 21%
  Population Hoechst High Intensity Objects (%): 28%
  Population Mitotic Cells (%): 0%
  Population Normal (%): 71%
  Population Pyknosed Nuclei (%): 53%
  Total Cell Count: 77
